Source: ChEMBL document CHEMBL2057141, “Imidazolopiperazines: lead optimization of the second-generation antimalarial agents” (J Med Chem, 2012)

Key:
Plasmodium falciparum [1] = assay: Antimalarial activity against Plasmodium falciparum W2 after 72 hrs by SYBR green fluorescence assay; type: functional, organism-based; conditions: W2, 72 h
Method in brief: (§1)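 P. falciparum grown in O+ erythrocytes, screened in medium without human serum plus 0.5% Albumax II. Twelve-point half-log dilutions up to 10 μM final. 0.3% parasitemia, 2.5% hematocrit; 72 h at 37 °C under low-oxygen gas. Lysis buffer with SYBR Green added, 24 h at 25 °C, fluorescence read at 485/530 nm.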

[2] = Apparent permeability across basolateral to apical side in human Caco2 cells by LC/MS analysis; type: ADME, cell-based; conditions: Caco-2
Method in brief: (§2)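 Caco-2 monolayers in 96-well format. Compound measured in apical and basolateral chambers by LC/MS, giving Papp in the A–B and B–A directions. Values reported in cm/s × 10⁶.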

[3] = Apparent permeability across apical to basolateral side in human Caco2 cells by LC/MS analysis; type: ADME, cell-based; conditions: Caco-2; method in brief: as §2
Plasmodium falciparum [4] = assay: Antimalarial activity against Plasmodium falciparum 3D7 after 72 hrs by SYBR green fluorescence assay; type: functional, organism-based; conditions: 3D7, 72 h; method in brief: as §1
[5] = Permeability of the compound by PAMPA; type: ADME
Method in brief: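 PAMPA in 96-well filter plates. Permeated compound quantified by UV absorbance at 260–290 nm. Reported as percentage absorbed.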

[6] = Cmax in Wistar rat at 10 mg/kg, po; type: ADME, organism-based; design: dose 10 mg/kg, route oral; conditions: Wistar, in vivo
Method in brief: (§3)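 Rat snapshot PK: two Wistar rats dosed orally at 10 mg/kg, formulated at 2.5 mg/mL in 75% PEG300/25% D5W. Blood (100 μL) taken at 0.5, 1, 3 and 5 h post dose. Plasma pooled by sampling time, then analysed by LC-MS/MS.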

[7] = Cmax in Balb/c mouse at 20 mg/kg, po; type: ADME, organism-based; design: dose 20 mg/kg, route oral; conditions: in vivo
Method in brief: (§4)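 Male Balb/c mice (n = 3 per group). Compound as a 2.5 mg/mL solution in PEG300/D5W 3:1, filtered. Given by lateral tail vein at 5 mg/kg (2 mL/kg) or orally at 20 mg/kg (8 mL/kg). Six serial 50 μL retro-orbital blood samples to 24 h, heparinized plasma. Plasma extracted with acetonitrile:methanol 3:1 with internal standard, LC-MS/MS. Noncompartmental analysis; F = AUCpo×dose_iv/AUCiv×dose_po.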

Plasmodium berghei [8] = assay: Antimalarial activity against Plasmodium berghei ANKA expressing GFP infected in NMRI mouse assessed as increase of mouse survival at 30 mg/kg, po administered 24 hrs post infection qd for 3 days (reference value: 6 to 7 days); type: functional
Rattus norvegicus = assay: Dose normalized AUC (0 to 5 hrs) in Wistar rat at 10 mg/kg, po; type: ADME, organism-based; design: dose 10 mg/kg, route oral; conditions: in vivo; method in brief: as §3
Mus musculus [9] = assay: Oral bioavailability in Balb/c mouse at 20 mg/kg; type: ADME, organism-based; conditions: in vivo; method in brief: as §4
[10] = Half life in Balb/c mouse at 20 mg/kg, po; type: ADME, organism-based; design: dose 20 mg/kg, route oral; conditions: in vivo; method in brief: as §4
[11] = Tmax in Balb/c mouse at 20 mg/kg, po; type: ADME, organism-based; design: dose 20 mg/kg, route oral; conditions: in vivo; method in brief: as §4
Plasmodium berghei [12] = assay: Antimalarial activity against Plasmodium berghei ANKA expressing GFP infected in NMRI mouse assessed as increase of mouse survival at 100 mg/kg, po administered 24 hrs post infection (reference value: 6 to 7 days); type: functional
[13] = AUC (0 to 5 hrs) in Wistar rat at 10 mg/kg, po; type: ADME, organism-based; design: dose 10 mg/kg, route oral; conditions: plasma
Plasmodium berghei [14] = assay: Antimalarial activity against Plasmodium berghei ANKA expressing GFP infected in NMRI mouse assessed as increase of mouse survival at 30 mg/kg, po administered 24 hrs post infection (reference value: 6 to 7 days); type: functional
[15] = Metabolic stability in mouse liver microsomes assessed as hepatic extraction ratio by LC/MS/MS analysis in presence of CYP; type: ADME, Microsome
Method in brief: (§5)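 Liver microsomes (human, mouse, rat). Compound depletion followed by LC/MS/MS. Loss of parent used to derive in vitro half-life and hepatic extraction ratio.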

[16] = Metabolic stability in rat liver microsomes assessed as hepatic extraction ratio by LC/MS/MS analysis in presence of CYP; type: ADME, Microsome; method in brief: as §5
[17] = Metabolic stability in mouse liver microsomes assessed as hepatic extraction ratio by LC/MS/MS analysis; type: ADME, Microsome; method in brief: as §5
[18] = Half life in Balb/c mouse at 5 mg/kg, iv; type: ADME, organism-based; design: dose 5 mg/kg, route intravenous; conditions: in vivo; method in brief: as §4
[19] = Volume of distribution in Balb/c mouse at 5 mg/kg, iv; type: ADME, organism-based; design: dose 5 mg/kg, route intravenous; conditions: in vivo; method in brief: as §4
Mus musculus [20] = assay: AUC (0 to 24 hrs) in Balb/c mouse at 20 mg/kg, po; type: ADME, organism-based, Plasma; design: time < 24 hr, dose 20 mg/kg, route oral; conditions: in vivo; method in brief: as §4
Mus musculus [21] = assay: AUC (0 to 24 hrs) in Balb/c mouse at 5 mg/kg, iv; type: ADME, organism-based, Plasma; design: time < 24 hr, dose 5 mg/kg, route intravenous; conditions: in vivo; method in brief: as §4
[22] = Clearance in Balb/c mouse plasma at 5 mg/kg, iv; type: ADME, organism-based; design: dose 5 mg/kg, route intravenous; method in brief: as §4
[23] = Metabolic stability in human liver microsomes assessed as hepatic extraction ratio by LC/MS/MS analysis in presence of CYP; type: ADME, Microsome; method in brief: as §5
Plasmodium berghei [24] = assay: Antimalarial activity against Plasmodium berghei ANKA expressing GFP infected in NMRI mouse assessed as reduction of parasite level in blood at 30 mg/kg, po administered 24 hrs post infection measured after 72 hrs post infection by flow cytometry; type: functional; design: scale not given: the % may be the effect or the level left
Method in brief: (§6)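 Female NMRI mice (20–22 g, n=3) are infected i.v. with 2×10^7 P. berghei GFP ANKA-infected erythrocytes. Oral compound in 75% PEG300/25% D5W is given at 10 mL/kg, once at 24 h or daily at 24/48/72 h post-infection. Parasitemia is read by flow cytometry at 72 h (single dose) or 96 h (triple dose). Activity is % reduction of mean parasitemia versus untreated controls.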

Plasmodium berghei [25] = assay: Antimalarial activity against Plasmodium berghei ANKA expressing GFP infected in NMRI mouse assessed as reduction of parasite level in blood at 30 mg/kg, po administered 24 hrs post infection qd for 3 days measured after 96 hrs post infection by flow cytometry; type: functional; design: scale not given: the % may be the effect or the level left; method in brief: as §6
[26] = molecular target: Voltage-gated inwardly rectifying potassium channel KCNH2 (Homo sapiens, UniProt Q12809); assay: Inhibition of human ERG channel expressed in CHO cells by patch clamp assay; type: cell-based
Voltage-gated inwardly rectifying potassium channel KCNH2, sequence (Q12809 whole entry): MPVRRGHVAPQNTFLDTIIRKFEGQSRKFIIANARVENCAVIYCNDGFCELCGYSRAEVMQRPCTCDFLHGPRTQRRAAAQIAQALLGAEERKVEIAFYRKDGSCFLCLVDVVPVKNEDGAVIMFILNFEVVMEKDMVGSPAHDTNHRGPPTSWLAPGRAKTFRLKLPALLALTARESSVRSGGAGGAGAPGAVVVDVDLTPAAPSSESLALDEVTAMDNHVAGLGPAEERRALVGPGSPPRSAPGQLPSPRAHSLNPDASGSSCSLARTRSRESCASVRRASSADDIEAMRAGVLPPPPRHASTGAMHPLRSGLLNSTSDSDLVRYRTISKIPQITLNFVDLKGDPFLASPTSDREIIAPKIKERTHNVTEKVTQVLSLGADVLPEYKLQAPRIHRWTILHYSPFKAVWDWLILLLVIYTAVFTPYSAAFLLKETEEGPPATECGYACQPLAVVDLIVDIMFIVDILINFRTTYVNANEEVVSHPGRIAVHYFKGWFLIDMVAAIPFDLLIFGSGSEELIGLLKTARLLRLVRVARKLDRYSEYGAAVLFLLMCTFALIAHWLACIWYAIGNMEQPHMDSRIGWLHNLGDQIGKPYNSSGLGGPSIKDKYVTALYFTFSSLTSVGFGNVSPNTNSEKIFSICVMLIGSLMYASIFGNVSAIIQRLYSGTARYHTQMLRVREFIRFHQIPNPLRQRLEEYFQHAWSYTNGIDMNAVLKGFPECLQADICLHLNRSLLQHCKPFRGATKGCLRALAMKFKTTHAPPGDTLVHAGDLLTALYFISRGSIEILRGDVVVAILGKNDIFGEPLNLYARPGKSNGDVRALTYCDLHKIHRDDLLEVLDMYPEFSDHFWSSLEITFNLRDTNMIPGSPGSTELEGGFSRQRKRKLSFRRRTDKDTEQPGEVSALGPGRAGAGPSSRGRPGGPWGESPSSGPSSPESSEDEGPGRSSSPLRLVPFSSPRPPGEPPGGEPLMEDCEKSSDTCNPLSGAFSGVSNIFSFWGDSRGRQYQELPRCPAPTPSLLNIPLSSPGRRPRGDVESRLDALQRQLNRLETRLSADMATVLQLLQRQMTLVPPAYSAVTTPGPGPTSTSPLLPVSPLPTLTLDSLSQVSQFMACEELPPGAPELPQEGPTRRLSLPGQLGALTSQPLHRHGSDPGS

Plasmodium berghei [27] = assay: Antimalarial activity against Plasmodium berghei ANKA expressing GFP infected in NMRI mouse assessed as reduction of parasite level in blood at 100 mg/kg, po administered 24 hrs post infection measured after 72 hrs post infection by flow cytometry; type: functional; design: scale not given: the % may be the effect or the level left; method in brief: as §6

Structure (SMILES)	EC50 (Plasmodium falciparum [1]) [nM]	Papp B→A [2] [×10⁻⁶ cm/s]	Papp A→B [3] [×10⁻⁶ cm/s]	EC50 (Plasmodium falciparum [4]) [nM]	permeability [5] [%]	hepatic extraction ratio [15]	hepatic extraction ratio [16]	hepatic extraction ratio [23]	further results
CC(C)(N)C(=O)N1CCn2c(nc(-c3ccc(F)cc3)c2Nc2ccc(F)cc2)C1(C)C	9	0.97	1.2	10	99.5				
CC1(C)NCCn2c1nc(-c1ccc(F)cc1)c2Nc1ccc(F)cc1	5			5	99.9	0.8	0.92	0.92	Cmax [6]: 202 nM; Cmax [7]: 6400 nM; Survival (Plasmodium berghei [8]): 12 days; AUC/dose (Rattus norvegicus): 0.9 min.ug/ml/(mg/kg); F (Mus musculus [9]): 53%; half-life [10]: 2.95 h; Tmax [11]: 1 h; Survival (Plasmodium berghei [12]): 9.7 days; AUC(0-t) at 4 h [13]: 0.423 µM·h; Survival (Plasmodium berghei [14]): 7 days; hepatic extraction ratio [17]: 0.8; half-life [18]: 0.8 h; Vd [19]: 1.2 L/kg; AUC (Mus musculus [20]): 19.447 µM·h; AUC (Mus musculus [21]): 9.09 µM·h; clearance [22]: 25.9 mL/min/kg; Activity (Plasmodium berghei [24]): 90%
CC(C)[C@@H]1c2nc(-c3ccc(F)cc3)c(Nc3ccc(F)c(Cl)c3)n2CCN1C(=O)CN	202			168					
C[C@H]1[C@H](OC(=O)CCC(=O)O)O[C@@H]2O[C@@]3(C)CC[C@H]4[C@H](C)CC[C@@H]1[C@@]24OO3 [ARTESUNATE]									Activity (Plasmodium berghei [25]): 99%; Survival (Plasmodium berghei [8]): 12.2 days; Survival (Plasmodium berghei [12]): 7 days; Survival (Plasmodium berghei [14]): 5.8 days; Activity (Plasmodium berghei [24]): 95.6%
Cc1ccc(Nc2c(-c3ccc(F)cc3)nc3n2CCN(C(=O)CN)C3(C)C)cc1	6			8					
Cc1ccc(Nc2c(-c3ccc(F)cc3)nc3n2CC(=O)NC3)cc1	1170	14.4	15	1080	80.9	0.66	0.95	0.44	hepatic extraction ratio [17]: 0.7
NCC(=O)N1CCn2c(nc(-c3ccc(F)cc3)c2Nc2ccc(F)cc2)C1	23			24	52				AUC (Mus musculus [20]): 0.965 µM·h; AUC (Mus musculus [21]): 1.072 µM·h
NCC(=O)N1CCn2c(nc(-c3ccc(F)cc3)c2Nc2ccc(F)c(Cl)c2)C1	4			4					
CC1(C)c2nc(-c3ccc(F)cc3)c(Nc3ccc(F)c(F)c3)n2CCN1C(=O)CN	5	1.3	0.61	4	51.5	0.46	0.69	0.53	Cmax [6]: 96.7 nM; Activity (Plasmodium berghei [25]): 99.7%; IC50 [26]: > 30000 nM; Cmax [7]: 1720 nM; Survival (Plasmodium berghei [8]): 17 days; AUC/dose (Rattus norvegicus): 0.95 min.ug/ml/(mg/kg); F (Mus musculus [9]): 75%; half-life [10]: 5.21 h; Activity (Plasmodium berghei [27]): 99.1%; Tmax [11]: 3 h; Survival (Plasmodium berghei [12]): 16.7 days; AUC(0-t) at 4 h [13]: 0.367 µM·h; Survival (Plasmodium berghei [14]): 15 days; half-life [18]: 5.5 h; Vd [19]: 7.5 L/kg; AUC (Mus musculus [20]): 21.058 µM·h; AUC (Mus musculus [21]): 7.062 µM·h; clearance [22]: 27.5 mL/min/kg; Activity (Plasmodium berghei [24]): 99%
CC(C)(N)C(=O)N1CCn2c(nc(-c3ccc(F)cc3)c2Nc2ccc(F)c(F)c2)C1(C)C	7			13					
Cc1ccc(Nc2c(-c3ccc(F)cc3)nc3n2CCNC3)cc1	178	2.36	8.2	161	99.5	0.87	0.96	0.79	hepatic extraction ratio [17]: 0.8
C[C@@H]1c2nc(-c3ccc(F)cc3)c(Nc3ccc(F)c(Cl)c3)n2CCN1C(=O)CN	29			31					
